Laboratory results taken from article PMC12853403 (ACS infectious diseases, 2025).

Legend:
Se.TRPMPZQ = assay: Functional profiling; assay type: cell-based, Spirometra erinaceieuropaei
Sm.TRPMPZQ[D1677E] = assay: Functional profiling at Sm.TRPMPZQ[D1677E] mutant; assay type: cell-based, Schistosoma mansoni; conditions: construct lacks the cestode-specific S1 histidine
In short: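 Transiently transfected HEK293 cells (Lipofectamine-2000) replated after 24 h at 20,000 cells/well. 24 h later, loaded with Fluo-4 NW for 1 h at 37 °C in HBSS with 2.5 mM probenecid and 20 mM HEPES. FLIPR Ca2+ read at room temperature: 20 s baseline, then compound, then 250 s. Peak minus basal, normalized to (±)-PZQ at the same channel. Three-parameter fit, bottom fixed at 0%. EC50 mean ± SEM, n ≥ 3 transfections.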

[1] = in humans; cited from earlier work
Eg.TRPMPZQ = Eg.TRPMPZQ (Echinococcus granulosus, UniProt W6UVV9); assay: Ca2+ reporter assay in HEK293 cells, Eg.TRPMPZQ; assay type: cell-based; conditions: EC50 at Eg.TRPMPZQ / EC50 at Sm.TRPMPZQ
[2] = cited from earlier work
[3] = cited from earlier work; remark: listed apart in the source
[4] = test system: E. multilocularis protoscoleces; assay: Cestode motility assay on protoscoleces; assay type: cell-based; conditions: Echinococcus multilocularis, read-out: EC50, motility of E. multilocularis protoscoleces

## O=C(C1CCCCC1)N1CC(=O)N2CCc3ccccc3C2C1 (stereo not shown) [PZQ, praziquantel]
Se.TRPMPZQ
  agonist character at Se.TRPMPZQ: partial agonist
Sm.TRPMPZQ[D1677E]
  activity at Sm.TRPMPZQ[D1677E] mutant: unable to be activated
[1]
  half time: 2 to 3 h

## O=C(C1CCCCC1)N1CC(=O)N2CCc3ccccc3[C@H]2C1 [(S)-PZQ]
Eg.TRPMPZQ
  difference in potency between Eg.TRPMPZQ and Sm.TRPMPZQ: ~ 100 fold

## O=C(C1CCCCC1)N1CC(=O)N2CCCc3ccccc3C2C1 (stereo not shown) [epsiprantel]
[2]
  solubility: very insoluble
[3]
  absorption from the gastrointestinal tract: poorly absorbed

## O=C(C1CCCCC1)N1CC(=O)N2CCc3ccccc3[C@@H]2C1 [(R)-PZQ]
Eg.TRPMPZQ
  difference in potency between Eg.TRPMPZQ and Sm.TRPMPZQ: ~ 4 fold
Se.TRPMPZQ; read-out: EC50 at Se.TRPMPZQ, mean ± SEM
  EC50: 1000 ± 300 nM
Se.TRPMPZQ; relative to (R)-PZQ at Eg.TRPMPZQ
  efficacy (Bmax) at Se.TRPMPZQ: 17 ± 0.8 % of (R)-PZQ at Eg.TRPMPZQ
[4]
  EC50: 7.7 ± 1.3 nM
